Assays:
[1] = target: cGMP-specific 3',5'-cyclic phosphodiesterase (Homo sapiens, UniProt O76074); assay: Inhibition of PDE5 (unknown origin) using FAM-cGMP as substrate after 60 mins by fluorescence assay
Phosphodiesterase 8 = Phosphodiesterase 8 (Homo sapiens, UniProt O95263+O60658); assay: Inhibition of PDE8 (unknown origin) using FAM-cAMP as substrate after 60 mins by fluorescence assay; assay type: protein assay
Mus musculus [2] = assay: Reversal of contextual fear memory deficit in APP/PS1 transgenic mouse assessed as increase in freezing behavior at 3 mg/kg, ip after 3 weeks (reference value: 10%); assay type: functional; details: route intraperitoneal
Mus musculus [3] = assay: Reversal of contextual fear memory deficit in APP/PS1 transgenic mouse assessed as increase in freezing behavior at 3 mg/kg/day, ip administered 3 weeks measured after 9 to 12 weeks […] (reference value: 10%); assay type: functional; details: route intraperitoneal
Homo sapiens [4] = species on record: Homo sapiens; assay: Selectivity ratio of IC50 for PDE4 (unknown origin) to IC50 for PDE5 (unknown origin)
Homo sapiens [5] = species on record: Homo sapiens; assay: Selectivity ratio of IC50 for PDE11 (unknown origin) to IC50 for PDE5 (unknown origin)
[6] = Cmax in mouse brain at 50 mg/kg, po; assay type: ADME, organism-based; parameters: dose 50 mg/kg, route oral
Method in brief: (§1)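 Male BALB/c mice dosed once orally at 50 mg/kg in 0.05% aqueous methylcellulose. Blood (retro-orbital, heparin) and brain were taken at 0, 0.25, 0.5, 1, 2 and 4 h, three mice per time point. Plasma and methanol brain homogenate were extracted with methanol plus internal standard and analysed by LC/MS/MS. Quantitation used analyte/internal standard peak-area ratios with weighted (1/x2) linear regression.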

Mus musculus [7] = assay: Reversal of post synaptic dysfunction in APP/PS1 transgenic mouse assessed as increase in theta burst-induced long term potentiation at 3 mg/kg/day, ip administered 3 weeks measured after 9 to 12 weeks […] (reference value: 112.29 9.12%); assay type: functional; details: route intraperitoneal
Brain [8] = assay: AUC (0 to infinity) in mouse brain at 50 mg/kg, po; assay type: ADME, organism-based; parameters: dose 50 mg/kg, route oral, time infinity; details: in vivo; method in brief: as §1
[9] = Ratio of Cmax in mouse brain to Cmax in mouse plasma; assay type: ADME, cell-free
Method in brief: (§2)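 Male BALB/c mice given 50 mg/kg p.o. in 0.05% methylcellulose aqueous solution. Blood (retro-orbital, heparin) and brain taken at 0, 0.25, 0.5, 1.0, 2.0 and 4.0 h, three mice per time point. Plasma and methanol brain homogenate extracted with internal standard and quantified by LC/MS/MS (peak area ratio, weighted linear regression). Ratio is brain over plasma parameter.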

[10] = Ratio of AUC (0 to infinity) in mouse brain to AUC (0 to infinity) in mouse plasma; assay type: ADME, cell-free; method in brief: as §2
Plasma [11] = assay: AUC (0 to t) in mouse plasma at 50 mg/kg, po; assay type: ADME, organism-based; parameters: dose 50 mg/kg, route oral; details: in vivo; method in brief: as §1
Plasma [12] = assay: AUC (0 to infinity) in mouse plasma at 50 mg/kg, po; assay type: ADME, organism-based; parameters: time infinity, dose 50 mg/kg, route oral; details: in vivo; method in brief: as §1
Homo sapiens [13] = species on record: Homo sapiens; assay: Selectivity ratio of IC50 for PDE8 (unknown origin) to IC50 for PDE5 (unknown origin)
Homo sapiens [14] = species on record: Homo sapiens; assay: Selectivity ratio of IC50 for PDE3 (unknown origin) to IC50 for PDE5 (unknown origin)
Mus musculus [15] = assay: Reversal of contextual fear memory deficit in amyloid beta42-infused mouse assessed as increase in freezing behavior at 3 to 10 mg/kg, po administered immediately post electric shock measured after 24 hrs (reference value: 10%); assay type: functional; details: dose mg/kg 3-10
Method in brief: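 Aβ42 (200 nM, 1 μl over 1 min) or vehicle was infused bilaterally into the dorsal hippocampus through cannulas implanted 6–8 days earlier under Avertin. Infusion was 15 min before foot-shock training. Compound was given at 3 or 10 mg/kg p.o. immediately after training. Freezing was scored for 5 min in the same chamber 24 h later.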

Homo sapiens [16] = species on record: Homo sapiens; assay: Selectivity ratio of IC50 for PDE2 (unknown origin) to IC50 for PDE5 (unknown origin)
Homo sapiens [17] = species on record: Homo sapiens; assay: Selectivity ratio of IC50 for PDE10 (unknown origin) to IC50 for PDE5 (unknown origin)
Brain [18] = assay: Mean residence time in mouse brain at 50 mg/kg, po; assay type: ADME, organism-based; parameters: dose 50 mg/kg, route oral; details: in vivo; method in brief: as §1
Plasma [19] = assay: Tmax in mouse plasma at 50 mg/kg, po; assay type: ADME, organism-based; parameters: dose 50 mg/kg, route oral; details: in vivo; method in brief: as §1
Plasma [20] = assay: Mean residence time in mouse plasma at 50 mg/kg, po; assay type: ADME, organism-based; parameters: dose 50 mg/kg, route oral; details: in vivo
Homo sapiens [21] = species on record: Homo sapiens; assay: Selectivity ratio of IC50 for PDE9 (unknown origin) to IC50 for PDE5 (unknown origin)
Brain [22] = assay: Tmax in mouse brain at 50 mg/kg, po; assay type: ADME, organism-based; parameters: dose 50 mg/kg, route oral; details: in vivo; method in brief: as §1
Mus musculus [23] = assay: Inhibition of PDE5 in C57Bl6 mouse assessed as increase in electric shock-induced hippocampal cGMP level measured per mg of protein at 3 mg/kg, ip administered 30 mins prior to electric shock induction measured after 1 min (reference value: 0.41 0.028 pmol); assay type: functional, Hippocampus; details: route intraperitoneal
Method in brief: (§3)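 Male and female C57Bl6 mice, 2–3 months old, 20–25 g, received 3 mg/kg i.p. in 2% DMSO/2% Tween or vehicle alone. Foot shock was given 30 min later. Mice were killed 10 s, 1 min or 3 min after shock and the hippocampus was snap-frozen. cGMP was measured by enzyme immunoassay in duplicate and normalised to BCA protein; n=3 per group.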

Plasma [24] = assay: Cmax in mouse plasma at 50 mg/kg, po; assay type: ADME, organism-based; parameters: dose 50 mg/kg, route oral; details: in vivo; method in brief: as §1
Homo sapiens [25] = species on record: Homo sapiens; assay: Selectivity ratio of IC50 for PDE7 (unknown origin) to IC50 for PDE5 (unknown origin)
Homo sapiens [26] = species on record: Homo sapiens; assay: Selectivity ratio of IC50 for PDE1 (unknown origin) to IC50 for PDE5 (unknown origin)
Brain [27] = assay: AUC (0 to t) in mouse brain at 50 mg/kg, po; assay type: ADME, organism-based; parameters: dose 50 mg/kg, route oral; details: in vivo; method in brief: as §1
[28] = target: High affinity cGMP-specific 3',5'-cyclic phosphodiesterase 9A (Homo sapiens, UniProt O76083); assay: Inhibition of PDE9 (unknown origin) using FAM-cGMP as substrate after 60 mins by fluorescence assay
High affinity cGMP-specific 3',5'-cyclic phosphodiesterase 9A, sequence (O76083 whole entry): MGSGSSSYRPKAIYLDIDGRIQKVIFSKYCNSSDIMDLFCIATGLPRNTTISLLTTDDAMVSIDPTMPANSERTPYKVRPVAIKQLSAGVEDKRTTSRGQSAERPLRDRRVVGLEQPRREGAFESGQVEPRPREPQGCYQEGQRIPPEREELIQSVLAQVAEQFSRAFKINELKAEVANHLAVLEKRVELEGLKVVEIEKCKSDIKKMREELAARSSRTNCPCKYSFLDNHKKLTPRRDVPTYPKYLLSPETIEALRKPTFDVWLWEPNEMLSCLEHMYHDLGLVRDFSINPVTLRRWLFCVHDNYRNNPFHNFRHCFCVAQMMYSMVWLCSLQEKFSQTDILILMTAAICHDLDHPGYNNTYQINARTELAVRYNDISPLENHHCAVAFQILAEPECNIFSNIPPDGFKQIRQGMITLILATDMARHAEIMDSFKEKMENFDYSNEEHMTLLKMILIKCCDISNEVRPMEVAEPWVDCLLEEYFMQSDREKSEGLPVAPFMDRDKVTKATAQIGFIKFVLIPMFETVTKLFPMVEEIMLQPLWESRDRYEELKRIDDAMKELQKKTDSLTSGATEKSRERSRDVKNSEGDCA

[29] = Ratio of AUC (0 to t) in mouse brain to AUC (0 to t) in mouse plasma; assay type: ADME, cell-free; method in brief: as §2
[30] = target: cGMP-dependent 3',5'-cyclic phosphodiesterase (Homo sapiens, UniProt O00408); assay: Inhibition of PDE2 (unknown origin) using FAM-cGMP and FAM-cAMP as substrate after 60 mins by fluorescence assay
cGMP-dependent 3',5'-cyclic phosphodiesterase, sequence (O00408 whole entry): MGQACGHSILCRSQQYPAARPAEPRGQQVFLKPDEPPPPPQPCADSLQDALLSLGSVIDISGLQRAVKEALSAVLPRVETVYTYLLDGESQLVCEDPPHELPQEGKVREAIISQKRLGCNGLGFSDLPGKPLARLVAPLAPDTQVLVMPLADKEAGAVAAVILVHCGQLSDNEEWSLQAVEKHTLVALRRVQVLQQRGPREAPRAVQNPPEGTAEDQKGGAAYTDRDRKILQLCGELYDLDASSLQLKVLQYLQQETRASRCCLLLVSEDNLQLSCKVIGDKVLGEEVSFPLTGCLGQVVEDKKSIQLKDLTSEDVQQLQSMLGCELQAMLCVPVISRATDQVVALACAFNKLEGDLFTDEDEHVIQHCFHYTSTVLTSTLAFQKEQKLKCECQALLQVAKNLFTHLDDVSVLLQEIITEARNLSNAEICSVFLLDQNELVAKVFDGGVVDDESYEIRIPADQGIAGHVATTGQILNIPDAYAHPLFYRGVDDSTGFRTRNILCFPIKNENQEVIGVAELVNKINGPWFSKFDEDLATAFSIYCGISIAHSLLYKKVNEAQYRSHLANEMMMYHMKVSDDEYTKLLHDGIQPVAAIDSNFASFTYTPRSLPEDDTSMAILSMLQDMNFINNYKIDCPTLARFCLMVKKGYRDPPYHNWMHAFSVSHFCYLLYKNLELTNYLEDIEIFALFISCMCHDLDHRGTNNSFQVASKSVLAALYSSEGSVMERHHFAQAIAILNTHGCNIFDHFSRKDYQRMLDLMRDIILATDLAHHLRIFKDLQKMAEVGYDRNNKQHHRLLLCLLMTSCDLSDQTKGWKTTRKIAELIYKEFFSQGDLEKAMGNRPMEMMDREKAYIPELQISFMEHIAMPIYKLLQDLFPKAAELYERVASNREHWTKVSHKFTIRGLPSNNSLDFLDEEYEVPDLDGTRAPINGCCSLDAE

Mus musculus [31] = assay: Inhibition of PDE5 in C57Bl6 mouse assessed as increase in electric shock-induced hippocampal cGMP level measured per mg of protein at 3 mg/kg, ip administered 30 mins prior to electric shock induction measured after 3 mins (reference value: 0.46 0.0385 pmol); assay type: functional, Hippocampus; details: route intraperitoneal; method in brief: as §3
Phosphodiesterase 3 = Phosphodiesterase 3 (Homo sapiens, UniProt Q14432+Q13370); assay: Inhibition of PDE3 (unknown origin) using FAM-cGMP and FAM-cAMP as substrate after 60 mins by fluorescence assay; assay type: protein assay
Phosphodiesterase 7 = Phosphodiesterase 7 (Homo sapiens, UniProt Q13946+Q9NP56); assay: Inhibition of PDE7 (unknown origin) using FAM-cAMP as substrate after 60 mins by fluorescence assay; assay type: protein assay
Phosphodiesterase 1 = Phosphodiesterase 1 (Homo sapiens, UniProt P54750+Q01064+Q14123); assay: Inhibition of PDE1 (unknown origin) using FAM-cGMP and FAM-cAMP as substrate after 60 mins by fluorescence assay; assay type: protein assay
Mus musculus [32] = assay: Inhibition of PDE5 in C57Bl6 mouse assessed as increase in electric shock-induced hippocampal cGMP level measured per mg of protein at 3 mg/kg, ip administered 30 mins prior to electric shock induction measured after 10 secs (reference value: 0.318 0.0145 pmol); assay type: functional, Hippocampus; details: route intraperitoneal; method in brief: as §3
Homo sapiens [33] = species on record: Homo sapiens; assay: Selectivity ratio of IC50 for PDE6 (unknown origin) to IC50 for PDE5 (unknown origin)
Hippocampus [34] = assay: Reversal of post synaptic dysfunction in APP/PS1 transgenic mouse hippocampal assessed as increase in theta burst-induced long term potentiation at 50 nM incubated 10 mins prior to theta burst induction measured after 2 hrs for 5 mins by electrophysiological assay (reference value: 145.84 7.78%); assay type: functional
Method in brief: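 Transverse hippocampal slices (400 μm) from APP/PS1 mice were kept in an interface chamber at 29 °C and perfused with aerated ACSF, pH 7.4. Compound (50 nM) was bath-applied for 10 min before tetanus. CA1 fEPSP slopes were expressed as % of baseline, averaged over the last 5 min of a 2 h recording.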

Hippocampus [35] = assay: Reversal of amyloid beta42-induced post synaptic dysfunction in mouse hippocampal assessed as increase in theta burst-induced long term potentiation at 50 nM incubated 10 mins prior to theta burst induction measured after 60 mins for 5 mins by electrophysiological assay (reference value: 144.65 9.99%); assay type: functional
Phosphodiesterase 4 = Phosphodiesterase 4 (Homo sapiens, UniProt P27815+Q08499+Q07343+Q08493); assay: Inhibition of PDE4 (unknown origin) using FAM-cAMP as substrate after 60 mins by fluorescence assay; assay type: protein assay
[36] = target: cAMP and cAMP-inhibited cGMP 3',5'-cyclic phosphodiesterase 10A (Homo sapiens, UniProt Q9Y233); assay: Inhibition of PDE10 (unknown origin) using FAM-cGMP and FAM-cAMP as substrate after 60 mins by fluorescence assay
cAMP and cAMP-inhibited cGMP 3',5'-cyclic phosphodiesterase 10A, sequence (Q9Y233 whole entry): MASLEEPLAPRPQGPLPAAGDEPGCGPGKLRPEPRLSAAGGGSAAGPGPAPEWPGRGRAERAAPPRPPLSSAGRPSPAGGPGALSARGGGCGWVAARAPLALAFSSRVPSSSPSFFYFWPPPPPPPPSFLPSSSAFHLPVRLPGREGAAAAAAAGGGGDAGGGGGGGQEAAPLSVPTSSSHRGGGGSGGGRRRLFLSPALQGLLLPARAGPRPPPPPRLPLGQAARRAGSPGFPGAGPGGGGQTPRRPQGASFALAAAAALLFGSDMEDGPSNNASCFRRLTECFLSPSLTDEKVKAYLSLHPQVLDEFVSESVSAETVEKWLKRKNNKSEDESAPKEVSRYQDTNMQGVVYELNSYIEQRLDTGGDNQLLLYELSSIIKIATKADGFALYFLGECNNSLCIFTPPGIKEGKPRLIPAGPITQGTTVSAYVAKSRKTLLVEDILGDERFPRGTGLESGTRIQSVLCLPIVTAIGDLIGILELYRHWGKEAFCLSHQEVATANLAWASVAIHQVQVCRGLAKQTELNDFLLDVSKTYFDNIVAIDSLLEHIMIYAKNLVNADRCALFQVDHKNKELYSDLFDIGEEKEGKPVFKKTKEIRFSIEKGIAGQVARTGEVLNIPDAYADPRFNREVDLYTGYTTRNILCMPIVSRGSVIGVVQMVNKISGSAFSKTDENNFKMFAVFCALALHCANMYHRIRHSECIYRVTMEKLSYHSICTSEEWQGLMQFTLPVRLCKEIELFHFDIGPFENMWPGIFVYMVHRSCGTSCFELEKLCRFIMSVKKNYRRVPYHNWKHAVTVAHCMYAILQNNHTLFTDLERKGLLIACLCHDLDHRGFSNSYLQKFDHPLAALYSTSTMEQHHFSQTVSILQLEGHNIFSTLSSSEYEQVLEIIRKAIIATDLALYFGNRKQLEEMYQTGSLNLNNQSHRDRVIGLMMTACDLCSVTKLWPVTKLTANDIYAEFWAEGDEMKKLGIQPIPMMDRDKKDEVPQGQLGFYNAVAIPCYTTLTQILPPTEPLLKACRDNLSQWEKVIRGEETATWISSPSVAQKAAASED

[37] = target: Dual 3',5'-cyclic-AMP and -GMP phosphodiesterase 11A (Homo sapiens, UniProt Q9HCR9); assay: Inhibition of PDE11 (unknown origin) using FAM-cGMP and FAM-cAMP as substrate after 60 mins by fluorescence assay
Dual 3',5'-cyclic-AMP and -GMP phosphodiesterase 11A, sequence (Q9HCR9 whole entry): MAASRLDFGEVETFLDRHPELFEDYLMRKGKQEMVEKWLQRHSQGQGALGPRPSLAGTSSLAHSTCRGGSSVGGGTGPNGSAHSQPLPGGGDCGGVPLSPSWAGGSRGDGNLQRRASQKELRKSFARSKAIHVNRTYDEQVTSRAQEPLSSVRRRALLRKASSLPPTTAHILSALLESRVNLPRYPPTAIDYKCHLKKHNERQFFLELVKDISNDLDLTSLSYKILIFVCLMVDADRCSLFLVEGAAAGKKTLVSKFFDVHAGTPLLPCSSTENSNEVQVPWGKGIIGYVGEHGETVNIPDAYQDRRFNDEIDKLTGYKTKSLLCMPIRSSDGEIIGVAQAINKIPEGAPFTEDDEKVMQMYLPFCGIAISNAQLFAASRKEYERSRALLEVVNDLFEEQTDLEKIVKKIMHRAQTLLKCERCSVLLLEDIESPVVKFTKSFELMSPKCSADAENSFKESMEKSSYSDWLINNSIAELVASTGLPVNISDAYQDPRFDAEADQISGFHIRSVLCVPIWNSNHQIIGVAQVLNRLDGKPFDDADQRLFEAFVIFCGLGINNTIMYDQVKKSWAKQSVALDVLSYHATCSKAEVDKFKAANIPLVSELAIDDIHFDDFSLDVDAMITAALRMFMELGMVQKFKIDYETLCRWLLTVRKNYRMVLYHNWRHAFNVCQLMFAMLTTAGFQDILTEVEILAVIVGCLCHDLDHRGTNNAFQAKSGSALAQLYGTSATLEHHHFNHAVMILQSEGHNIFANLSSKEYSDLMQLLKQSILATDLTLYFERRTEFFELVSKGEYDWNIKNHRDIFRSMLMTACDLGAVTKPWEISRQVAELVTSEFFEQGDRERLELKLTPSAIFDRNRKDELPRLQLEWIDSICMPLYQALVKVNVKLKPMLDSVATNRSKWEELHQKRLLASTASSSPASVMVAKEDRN

Phosphodiesterase 6 = assay: Inhibition of PDE6 (unknown origin) using FAM-cGMP as substrate after 60 mins by fluorescence assay; assay type: protein assay, Homo sapiens

Compound: COc1ccc(CNc2c(CO)cnc3c(N4CCOCC4)cc(C#N)cc23)cc1Cl
- IC50 [1]: 0.00063 µM

Compound: CCCc1nc(C)c2c(=O)nc(-c3cc(S(=O)(=O)N4CCN(CC)CC4)ccc3OCC)[nH]n12
- IC50 (Phosphodiesterase 8): > 10 µM

Compound: COc1ccc(CNc2c(CO)cnc3c(NCCN(C)C)cc(C#N)cc23)cc1Cl
- IC50 [1]: 0.0043 µM

Compound: COc1ccc(CNc2c(CO)cnc3c(C4CC4)cc(C#N)cc23)cc1Cl
- Activity (Mus musculus [2]): 30%
- Activity (Mus musculus [3]): 30%
- Ratio IC50 (Homo sapiens [4]): > 10000
- Ratio IC50 (Homo sapiens [5]): > 10000
- Cmax [6]: 385 ng/g
- Activity (Mus musculus [7]): 180.9%
- AUC (Brain [8]): 420 ng·h/g
- Ratio [9]: 0.38
- Ratio AUC [10]: 0.37
- AUCt (Plasma [11]): 1014 ng·h/mL
- AUC (Plasma [12]): 1133 ng·h/mL
- Ratio IC50 (Homo sapiens [13]): > 10000
- Ratio IC50 (Homo sapiens [14]): > 10000
- Activity (Mus musculus [15]): 30%
- Ratio IC50 (Homo sapiens [16]): > 10000
- Ratio IC50 (Homo sapiens [17]): > 10000
- MRT (Brain [18]): 1.66 h
- Tmax (Plasma [19]): 0.5 h
- MRT (Plasma [20]): 1.61 h
- Ratio IC50 (Homo sapiens [21]): > 10000
- Tmax (Brain [22]): 0.5 h
- Activity (Mus musculus [23]): 0.69 pmol
- Cmax (Plasma [24]): 1022 ng/mL
- Ratio IC50 (Homo sapiens [25]): > 10000
- Ratio IC50 (Homo sapiens [26]): > 10000
- AUCt (Brain [27]): 418 ng·h/g
- IC50 [28]: > 10 µM
- Ratio AUC [29]: 0.41
- IC50 [30]: > 10 µM
- Activity (Mus musculus [31]): 0.89 pmol
- IC50 (Phosphodiesterase 3): > 10 µM
- IC50 (Phosphodiesterase 7): > 10 µM
- IC50 (Phosphodiesterase 1): > 10 µM
- Activity (Mus musculus [32]): 0.83 pmol
- Ratio IC50 (Homo sapiens [33]): 1260
- Activity (Hippocampus [34]): 180.85%
- Activity (Hippocampus [35]): 192.63%
- IC50 (Phosphodiesterase 8): > 10 µM
- IC50 (Phosphodiesterase 4): > 10 µM
- IC50 [36]: > 10 µM
- IC50 [37]: > 10 µM
- IC50 (Phosphodiesterase 6): 0.339 µM

— ChEMBL document CHEMBL2331505, “Synthesis of quinoline derivatives: discovery of a potent and selective phosphodiesterase 5 inhibitor for the treatment of Alzheimer's disease” (Eur J Med Chem, 2013)
